# SMARCA2 activ – SMARCA2 (BRM) function activators, primary screen, cell-based, luminescence, high throughput; MG213 cells, MMTV-luciferase reporter, dexamethasone, overnight; activation, % at 9.1 µM; actives 1% (n = 370,000); AID 652017, 2013; in the data active = activation above about 7.8%;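 also: 0% = vehicle wells and 100% = reference activator wells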
# NR2E3 ag-1 – NR2E3 agonists in two-hybrid cells, primary screen, cell-based, luminescence, CHO-S, Gal4-NCOR/VP16-NR2E3; Photoreceptor-specific nuclear receptor (Homo sapiens), Q9Y5X4; luciferase; inhibition of corepressor binding, % at 3.98 µM; actives 0.35% (n = 360,000); AID 602229, 2012;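 active = inhibition above the mean of all tested compounds plus 3 SD, cut at about 70% in these data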;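 also: 0% = DMSO with NR2E3 transfected cells and 100% = cells lacking NR2E3 construct; higher means lower luciferase signal from less NR2E3 corepressor binding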
# COUP-TFII inh – NR2F2 transcriptional activity inhibitors, primary screen, cell-based, luciferase reporter, HEK293T, luminescence; HEK293T NGFI-A luciferase reporter; inhibition, % at 8.6 µM; actives 0.7% (n = 370,000); AID 686940, 2013;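 active = inhibition above a per-plate cutoff, mean inhibition of test wells between control levels plus 3 SD, cut at about 38% in these data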;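 also: cells cotransfected with COUP-TFII expression vector driving the NGFI-A reporter; 0% = median of COUP-TF2 test wells and 100% = reporter-only cells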
# Target sequence (P24468 whole entry, looked up): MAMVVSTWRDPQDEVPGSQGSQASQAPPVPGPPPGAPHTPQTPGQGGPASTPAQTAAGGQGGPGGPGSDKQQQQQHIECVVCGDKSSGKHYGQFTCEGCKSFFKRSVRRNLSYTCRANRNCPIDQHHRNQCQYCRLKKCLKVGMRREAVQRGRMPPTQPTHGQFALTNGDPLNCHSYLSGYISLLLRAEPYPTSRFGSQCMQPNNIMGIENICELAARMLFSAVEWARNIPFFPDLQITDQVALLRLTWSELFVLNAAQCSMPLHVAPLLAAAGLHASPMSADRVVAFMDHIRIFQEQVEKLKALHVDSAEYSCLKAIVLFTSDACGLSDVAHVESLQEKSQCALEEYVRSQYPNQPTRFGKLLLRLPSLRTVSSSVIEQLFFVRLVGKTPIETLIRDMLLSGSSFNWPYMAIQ
# GalR3 antagonist – GalR3 antagonists in HEK293 cells, primary screen, cell-based, fluorescence readout | HEK293 GalR3-CNG cAMP membrane potential fluorescence; galR3 body fused to GalR1 C-terminus | inhibition, % at 3 µM | actives 0.44% (n = 360,000) | Galanin receptor type 3 (Homo sapiens), O60755;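 active = inhibition above the screen-wide average plus 3 SD, cut at about 13% in these data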;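 also: forskolin and galanin both at EC90 stimulate the cells; cAMP rise reported by CNG channel membrane potential dye signal; 0% = forskolin plus galanin with DMSO and 100% = forskolin alone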
# Target sequence (O60755 1-299 limits assumed): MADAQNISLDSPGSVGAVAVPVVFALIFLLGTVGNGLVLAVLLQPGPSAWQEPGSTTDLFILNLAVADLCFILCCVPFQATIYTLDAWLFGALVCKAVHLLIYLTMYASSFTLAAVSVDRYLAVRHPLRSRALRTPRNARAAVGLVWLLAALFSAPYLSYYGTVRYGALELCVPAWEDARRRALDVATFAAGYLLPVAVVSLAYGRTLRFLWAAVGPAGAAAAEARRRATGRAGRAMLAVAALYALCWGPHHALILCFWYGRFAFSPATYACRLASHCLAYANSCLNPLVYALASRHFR
# NR2E3 ag-2 – inhibitors of NR2E3-RetCOR corepressor binding, primary screen, NR2E3 agonist project, biochemical, TR-FRET, GST-NR2E3, biotin-RetCOR; actives 0.12% (n = 320,000); AID 2300, 2010; inhibition of corepressor binding, % at 4.78 µM; Photoreceptor-specific nuclear receptor (Homo sapiens), Q9Y5X4; 1536-well;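 active = percent inhibition above the cutoff of mean plus 3 SD of all tested compounds, set per screening campaign, cut at about 20% in these data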;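 also: 0% = DMSO wells and 100% = biotin wells as full block of FRET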
#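 Test system: GST-NR2E3 and biotin-RetCOR proteins | Quantity: 1.35 nM GST-tagged NR2E3 final | Medium: Tris pH 7.5 | Also added: 7 nM biotin-RetCOR | Dosing: Compound at 4.8 µM, single dose | Timing: 5 h at 4 °C | Detection: Time-resolved FRET | Read-out basis: Percent inhibition | Benchmarks: Biotin wells as high control, 0.6% DMSO wells as low control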
# NR2E3 ag confirm – NR2E3 agonist confirmation in cells, cell-based, luminescence, CHO-S two-hybrid; AID 624378, 2012; actives 51% (n = 2,300); shares compounds with NR2E3 ag-1; CHO-S mammalian two-hybrid NR2E3-NCOR, luciferase luminescence; inhibition, % at 3.98 µM;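 active = average inhibition above a cutoff equal to the mean inhibition of all tested compounds plus one SD, cut at about 70% in these data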;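 also: 0% = DMSO in NR2E3 cells and 100% = DMSO in cells lacking NR2E3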
# VP16 counter – GAL4-VP16 reporter modulators, confirmation, counter-screen for NR2E3 agonist project, cell-based, luminescence, CHO-S, high throughput; actives 29% (n = 2,300); inhibition, % at 3.98 µM; CHO-S GAL4-VP16 luciferase reporter; shares compounds with NR2E3 ag-1;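 active = mean inhibition above a cutoff equal to the average over all tested compounds plus one standard deviation, cut at about 70% in these data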;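 also: luciferase from a UAS reporter driven by GAL4-VP16 transactivation; 0% = DMSO with VP16-transfected cells and 100% = DMSO with cells lacking VP16; higher means less reporter light so more repression of VP16 activity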
# Numbers without * were called inactive; x = no result shown. Hits are enriched below; roughly 2.2% of the tested compounds scored in any of these assays.
SMILES,SMARCA2 activ,NR2E3 ag-1,COUP-TFII inh,GalR3 antagonist,NR2E3 ag-2,NR2E3 ag confirm,VP16 counter
COc1ccc(C(=O)c2ccc(Cl)cc2)c2ccccc12,-0.1,-3.3,2.0,1.2,5.2,x,x
CCC[C@H]1[C@@H](N(C)Cc2ccccc2)CC[C@@]23CCCN2C(=O)CCC[C@@H]13,x,x,-18.3,x,x,x,x
COc1ccc(S[C@]2(C(=O)N(C)C)CC(=O)N(C(=O)/C=C/c3ccccc3)[C@@H]2c2ccc(OC)cc2)cc1,-2.9,x,18.8,x,x,x,x
S=c1nc2ccccc2c2nc(-c3ccccc3Br)[nH]n12,0.9,78.3*,11.5,-8.2,6.8,-9.3,-11.7
CC(C)(C)c1ccc(-c2n[nH]c(=S)n2C2CCCC2)cc1,-5.0,64.8,26.9,-6.8,-1.4,71.7*,61.0
C[C@H]1c2cccc(O)c2C(O)=C2C(=O)C3(O)C(O)=C(C(N)=O)C(=O)[C@@H](N(C)C)[C@@H]3[C@@H](O)[C@@H]21 (some centres undefined),-7.7,-8.6,8.8,x,-2.4,x,x
OC(c1ccc(Cl)c(F)c1)c1ncc(-c2ccc(Cl)cc2)[nH]1 (centres undefined),-5.8,68.4,2.2,-7.2,x,86.0*,66.1
COc1ccc(COC(=O)c2cc([N+](=O)[O-])ccc2N2CCOCC2)cc1F,-3.1,48.4,-65.9,-10.9,-2.7,15.3,28.3
Cc1c(NC(=O)c2ccc(N3CCCC3)c([N+](=O)[O-])c2)cccc1-c1nc2ccccc2s1,-3.6,-39.4,-17.7,-7.2,0.1,x,x
COC(=O)[C@]12C[C@H](CC(=O)NCc3cccc(C(F)(F)F)c3)C(=O)N(Cc3ccc(Cl)cc3Cl)C1=C[C@H](COCc1ccccc1)O[C@@H]2C,-3.4,x,-3.5,x,x,x,x
Cc1cc(C(=O)COc2cccnc2[N+](=O)[O-])c(C)n1Cc1cccs1,-4.6,69.8,22.9,1.2,0.7,73.2*,57.6
C[C@@H]1OCN(C)[C@H]2C[C@H]3c4[nH]c5cccc(-c6cccc(F)c6)c5c4CCN3C(=O)[C@@H]12,0.6,x,-17.4,x,x,x,x
COc1cccc(CNC(=O)C2CCCN(c3ncccn3)C2)c1OC (centres undefined),-2.2,x,9.0,x,x,x,x
Cc1cccc(-c2nc(CSCC(=O)N3CCN(c4ccccn4)CC3)c(C)o2)c1,-2.4,78.0*,20.4,-3.6,-1.8,81.0*,55.5
CCCCCCC(=O)N(O)C1CC(=O)N(Cc2ccccc2)C1=O (centres undefined),-2.2,-35.3,29.3,-4.4,3.6,x,x
Nc1nc(Nc2ccccc2)nc(NCc2ccco2)c1[N+](=O)[O-],0.1,1.3,-0.9,-10.3,-0.2,x,x
Cc1ccc(/C=C2\SC(=S)N(CCCC(=O)Nc3cccnc3)C2=O)cc1,x,90.8*,x,x,2.6,42.0,90.4*
C=CCNc1nc(-c2c(C)nc3sccn23)cs1,-1.9,-9.7,-6.8,-5.6,-3.4,x,x
COc1cc(-c2c(C(=O)c3ccccc3)[nH]c(N)c2C(N)=O)ccc1O,x,x,-12.1,x,x,x,x
O=C(c1ccccc1)C1CCN(C(=O)c2cccs2)CC1,-6.8,-9.3,10.8,-2.5,0.5,x,x
CC1=CC(C)(C)N2C(=O)C3(NCCc4c3[nH]c3ccccc43)c3cc(C)cc1c32 (centres undefined),0.2,57.0,10.3,-6.8,-0.5,12.2,6.3
O=C(NCc1cccs1)c1cccc(N2CCCC2=O)c1,-2.5,-25.1,-6.8,-1.7,0.9,x,x
c1ccc(-c2nnc(-c3ccccn3)nc2NC2CCCCC2)cc1,3.5,54.6,-2.3,-8.2,-2.6,60.1,17.2
COc1ccc(CNS(=O)(=O)c2ccc3c(c2)CCN3C(=O)C2CCC2)cc1,-2.3,50.6,-7.3,-1.3,-1.6,27.0,42.6
CCOC(=O)Cn1cc(CN2C(C(=O)OC)CN(CCO)CCS2(=O)=O)nn1 (centres undefined),-0.1,x,-12.8,x,x,x,x
SMILES,SMARCA2 activ,NR2E3 ag-1,COUP-TFII inh,GalR3 antagonist,NR2E3 ag-2,NR2E3 ag confirm,VP16 counter
C[C@@H]1CN([C@@H](C)CO)C(=O)CCCn2cc(nn2)CO[C@H]1CN(C)C(=O)NC1CCCCC1,-2.5,x,5.8,-0.7,x,x,x
Cc1ccc(NC(=O)C(C)c2ccc(-c3ccccc3)c(F)c2)cc1 (centres undefined),-3.0,74.3*,25.9,-3.3,0.4,88.6*,77.2*
COc1ccccc1N1CCN(S(=O)(=O)c2ccc3c(c2)CCC(=O)N3)CC1,-0.1,x,8.5,x,x,x,x
O=C1CCC[C@H]2CC3(CC[C@]24CCCN14)OCCO3,x,x,4.9,x,x,x,x
CCCCCCCCN1C(=O)[C@@H](CC(=O)N2CCC(c3ccccc3)CC2)C[C@@]2(C(=O)OC)C1=C[C@H](COCc1ccccc1)O[C@@H]2C,-0.8,x,-6.5,x,x,x,x
NC(=S)N/N=C\c1c(OCc2ccccc2Cl)ccc2ccccc12,-4.5,93.9*,35.8,-6.7,2.4,-16.2,-3.3
O=c1[nH]c(=O)n(C2OC(CO)C(O)C2O)cc1F (centres undefined),x,48.9,x,x,x,17.0,5.9
O=C(O)CN1C(=O)c2cccc3c(Br)ccc1c23,-0.3,-17.8,-18.0,-7.8,1.6,x,x
O=C(Nc1cccc([N+](=O)[O-])c1)NC1CCCCN(Cc2ccc(Cl)cc2)C1=O (centres undefined),-3.8,x,12.2,x,x,x,x
Cc1nc(SCc2ccc(Cl)c(Cl)c2)ncc1C(=O)O,0.7,58.9,9.0,-4.4,2.8,13.6,27.0
COc1ccc(C)cc1NC(=O)NC1CC(=O)N(c2ccc3c(c2)OCCO3)C1 (centres undefined),-3.2,72.2*,19.0,-6.1,x,77.8*,11.4
COC(=O)[C@]12C=CCN1[C@H](c1ccc(OC)c(OC)c1)c1c(c3ccccc3n1S(=O)(=O)c1ccc(C)cc1)C2,-2.3,x,13.9,x,x,x,x
COCCn1c(C)cc(C(=O)COc2ccc(C)nc2[N+](=O)[O-])c1C,-3.0,63.1,5.4,-2.7,-0.1,76.9*,43.8
O=C(NCc1cccc(C(F)(F)F)c1)c1[nH]c(C(F)(F)F)nc1-c1ccccc1,x,91.0*,x,x,x,59.2,27.4
Clc1ccc(CSc2nnc(Cn3cnc4ccccc43)o2)cc1,-5.2,60.3,62.8*,33.0*,0.1,79.7*,69.1
COC(=O)C1CN(Cc2cn(Cc3ccc(Cl)cc3)nn2)CCS(=O)(=O)N1Cc1ccccc1 (centres undefined),-5.7,x,3.5,x,x,x,x
CNC(=O)OCc1nc(SSC(C)(C)C)n(C)c1COC(=O)NC,-6.7,55.4,-48.8,-1.1,x,27.8,12.2
Cc1cccc(NC(=O)[C@@H]2CC(=O)O[C@@H]2c2ccccc2)c1C,-3.3,x,2.1,x,x,x,x

# Screening data deposited in PubChem by The Scripps Research Institute Molecular Screening Center.
